Experiments:
[1] = target: Peptidyl-prolyl cis-trans isomerase F, mitochondrial (Mus musculus) (UniProt Q99KR7); assay: Inhibition of cyclophilin D in mouse HT22 cells assessed as reduction in amyloid beta (1 to 42) induced mitochondrial permeability transition pore opening by measuring increase in green to red fluorescence ratio at 5 uM pretreated for 10 mins followed by amyloid beta (1 to 42) stimulation measured at 1 hr interval for 3 hrs by JC-1 dye based fluorescence assay relative to control; format: cell-based; parameters: scale not given: the % may be the effect or the level left
In short: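 HT-22 cells, 30,000 per well, loaded with JC-1 at 7.5 µM final in phenol red-free Opti-MEM for 1 h 15 min at 37 °C, then PBS-washed. Compound at 5 µM for 10 min at 37 °C, then Aβ1-42 (5 µM solution) added. Red (ex/em 530/580 nm) and green (485/530 nm) fluorescence read hourly for 3 h. Green/red ratio normalized to the Aβ-alone control as 100%.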

[2] = Cytotoxicity against mouse Neuro2a cells assessed as cell viability at 10 uM after 72 hrs by MTT assay relative to control; format: cell-based, N2a; conditions: read-out: Activity
In short: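 Neuro-2a cells grown in EMEM with 10% FBS and penicillin/streptomycin. A 10 mM DMSO stock was diluted 3-fold over 10 doses in DMSO, and 2000 cells were added per well. Incubated 72 h at 37 °C, 5% CO2. MTT added for 4 h, then solubilization/stop solution for 1 h. Absorbance read at 590 nm. Viability is from color intensity, with IC50 fitted to a sigmoidal dose-response curve.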

N2a [3] = assay: Induction of reactive oxygen species production in mouse Neuro2a cells assessed as H2O2 level at 10 uM after 6 hrs by ROS-Glo luminescence assay relative to control; format: cell-based
In short: (§1)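 Neuro-2a cells, 2000 per well, given compounds from 10-dose 3-fold serial dilutions of 10 mM DMSO stocks. H2O2 substrate added immediately, then 6 h at 37 °C, 5% CO2. ROS-Glo detection reagent added for 20 min at RT, then luminescence read. H2O2 expressed as fold of untreated, with IC50 fitted from the dose series.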

[4] = target: Peptidyl-prolyl cis-trans isomerase F, mitochondrial (Mus musculus) (UniProt Q99KR7); assay: (§2) Inhibition of Cyclophilin D in mouse HT22 cells assessed as neuroprotective activity against amyloid beta (1 to 42) induced impairment of ATP production by measuring cell viability at 5 pretreated for 10 mins followed by amyloid beta (1 to 42) stimulation measured after 7 hrs by luciferase based assay relative to control
In short: (§3)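 HT-22 cells, 10,000 per well, seeded one day before. Cells pretreated 10 min at 37 °C with compound, then Aβ1-42 added, and incubated 7 h. Cells were washed, lysed in 1% Triton X-100/TBST, and equal protein amounts (BCA) assayed for ATP by luciferase. Recovery was calculated against the Aβ-treated vehicle control. ATP viability comes from samples without Aβ.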

[5] = target: Peptidyl-prolyl cis-trans isomerase F, mitochondrial (Mus musculus) (UniProt Q99KR7); assay: as §2, with “assessed as recovery of ATP production” for “cell viability”, “5 uM” for “5”; format: cell-based; parameters: scale not given: the % may be the effect or the level left; in short: as §3
N2a [6] = assay: Inhibition of reactive oxygen species production in mouse Neuro2a cells assessed as decrease in H2O2 levels after 6 hrs by ROS-Glo luminescence assay; format: functional, cell-based; in short: as §1
N2a [7] = assay: Cytotoxicity against mouse Neuro2a cells assessed as cell viability after 72 hrs by MTT assay; format: ADME, cell-based
[8] = Effective permeability of the compound at pH 7.4 at 50 uM after 4 hrs by PAMPA; format: physicochemical; conditions: read-out: Peff
In short: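 BBB-PAMPA (double-sink) setup. 10 mM DMSO stocks were diluted to 50 µM in buffer pH 7.4 as the donor, with brain sink buffer as the acceptor. Incubated 4 h at 26 °C. Donor, acceptor and reference concentrations measured by UV (230–498 nm), and Pe calculated on a double-sink basis.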

[9] = target: Peptidyl-prolyl cis-trans isomerase F, mitochondrial (Mus musculus) (UniProt Q99KR7); assay: Inhibition of Cyclophilin D in mouse HT22 cells assessed as reduction in amyloid beta (1 to 42) induced decrease in cell viability at 5 uM after 24 hrs by MTT assay relative to control; format: cell-based
In short: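 HT-22 cells, 5000 per well, pretreated 10 min with compound, then Aβ1-42 added and incubated 24 h at 37 °C. MTT added for 2 h, then acidified Triton/isopropanol solubilization, and absorbance read at 570 nm. Percent inhibition calculated relative to vehicle control with Aβ.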

[10] = Cytotoxicity against mouse HT22 cells assessed as cell viability at 5 uM after 24 hrs by MTT assay relative to control; format: cell-based, HT-22; conditions: read-out: Activity
In short: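 HT-22 cells, 5000 per well, seeded one day before the assay. Compound solution added, then cells incubated 24 h at 37 °C. MTT added for 2 h at 37 °C. Formazan dissolved in 10% Triton X-100 in isopropanol with 0.1 M HCl for 1 h at room temperature, then absorbance read. Viability relative to vehicle control, without Aβ.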

[11] = target: Peptidyl-prolyl cis-trans isomerase F, mitochondrial (Mus musculus) (UniProt Q99KR7); assay: Inhibition of Cyclophilin D in mouse HT22 cells assessed as reduction in amyloid beta (1 to 42) induced reactive oxygen species production at 5 uM after 6 hrs by CMH2DCFDA dye based fluorescence assay relative to control; format: cell-based
In short: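 HT-22 cells, 10,000 per well, treated with compound plus Aβ1-42 in Opti-MEM for 6 h. Cells loaded with CM-H2DCFDA (diluted from 1 mM stock) in HBSS for 30 min at 37 °C, then Hoechst added. Total fluorescence intensity per well taken from high-content imaging. Inhibition expressed as percent of the Aβ-induced signal increase.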

[12] = target: Voltage-gated inwardly rectifying potassium channel KCNH2 (Homo sapiens, UniProt Q12809); assay: Displacement of [3H]-Astemizole from human ERG expressed in HEK293 cell membranes measured after 1 hr by microbeta counting method
In short: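 Radioligand binding to membranes (2.5 µg) from HEK-293 cells expressing hERG. Buffer was 50 mM Hepes pH 7.4 with 60 mM KCl, 0.1% BSA and 4 nM [3H]astemizole, incubated 1 h at RT. Samples filtered through PEI-soaked filtermat. Non-specific binding defined with 0.1 µM astemizole. Used 5–6 test concentrations in duplicate, with isotherms from two assays.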

Peptidyl-prolyl cis-trans isomerase F, mitochondrial (Mus musculus), sequence (Q99KR7 whole entry): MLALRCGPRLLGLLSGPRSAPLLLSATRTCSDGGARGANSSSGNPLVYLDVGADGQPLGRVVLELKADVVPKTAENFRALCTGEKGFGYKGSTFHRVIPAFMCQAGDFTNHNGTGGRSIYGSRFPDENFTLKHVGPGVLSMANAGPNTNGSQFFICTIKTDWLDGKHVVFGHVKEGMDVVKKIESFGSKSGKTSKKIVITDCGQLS
Voltage-gated inwardly rectifying potassium channel KCNH2, sequence (Q12809 whole entry): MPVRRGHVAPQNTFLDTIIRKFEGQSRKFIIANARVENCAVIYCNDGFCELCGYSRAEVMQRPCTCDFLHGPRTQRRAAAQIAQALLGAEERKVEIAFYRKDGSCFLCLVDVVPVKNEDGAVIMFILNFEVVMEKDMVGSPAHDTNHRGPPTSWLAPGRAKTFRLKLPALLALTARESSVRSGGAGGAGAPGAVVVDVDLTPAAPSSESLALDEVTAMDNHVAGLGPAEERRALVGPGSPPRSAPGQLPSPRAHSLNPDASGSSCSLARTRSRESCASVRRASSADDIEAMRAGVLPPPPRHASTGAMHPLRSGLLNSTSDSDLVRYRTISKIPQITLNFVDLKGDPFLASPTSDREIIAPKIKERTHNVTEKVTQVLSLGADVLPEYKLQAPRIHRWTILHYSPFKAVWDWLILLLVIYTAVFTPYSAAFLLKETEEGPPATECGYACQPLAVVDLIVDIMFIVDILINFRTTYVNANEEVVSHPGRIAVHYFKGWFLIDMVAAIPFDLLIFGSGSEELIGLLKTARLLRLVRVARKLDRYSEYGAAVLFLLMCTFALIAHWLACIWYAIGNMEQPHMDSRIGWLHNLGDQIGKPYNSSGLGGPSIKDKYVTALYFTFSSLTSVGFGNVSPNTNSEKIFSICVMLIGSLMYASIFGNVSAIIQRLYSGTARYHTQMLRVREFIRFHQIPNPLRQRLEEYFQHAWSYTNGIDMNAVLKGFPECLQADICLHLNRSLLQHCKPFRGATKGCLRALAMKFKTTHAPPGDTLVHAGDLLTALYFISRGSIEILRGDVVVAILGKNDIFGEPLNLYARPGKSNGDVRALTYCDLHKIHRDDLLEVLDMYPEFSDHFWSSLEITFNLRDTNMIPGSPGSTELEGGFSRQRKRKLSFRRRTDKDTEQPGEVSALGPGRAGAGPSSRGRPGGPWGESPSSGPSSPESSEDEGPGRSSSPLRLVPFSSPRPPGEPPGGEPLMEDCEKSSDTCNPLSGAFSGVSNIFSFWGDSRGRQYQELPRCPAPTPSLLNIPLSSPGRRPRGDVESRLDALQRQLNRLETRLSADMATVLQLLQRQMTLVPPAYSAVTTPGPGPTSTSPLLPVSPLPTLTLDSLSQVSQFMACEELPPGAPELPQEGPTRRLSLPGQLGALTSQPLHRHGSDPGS

O=C(NCCCl)Nc1ncccc1OCc1ccc(F)cc1
Activity [1]: 64%

CC(C)(C)CC(C)(C)NC(=O)Nc1ncccc1OCc1cccc(Cl)c1
Activity [1]: 50%

CC(C)(C)NC(=O)Nc1ncccc1OCc1cccc(Cl)c1
Activity [1]: 176%

O=C(Nc1ncccc1OCc1cccc(F)c1)NC1CCCCCC1
Activity [1]: 91%

CN[C@@H]1C[C@H]2O[C@@](C)([C@@H]1OC)n1c3ccccc3c3c4c(c5c6ccccc6n2c5c31)C(=O)NC4 [STAUROSPORINE]
viability at 72 h, 10 µM [2]: 1.3%

CC(C)(C)NC(=O)Nc1ncccc1OCc1ccc(F)cc1
Activity [1]: 49%

CCNC(=O)Nc1ncccc1OCc1ccccc1Cl
Activity [1]: 49%

CCNC(=O)Nc1ncccc1OCc1ccc(F)cc1
Activity [1]: 127%

O=C(NCCCl)Nc1ncccc1OCc1ccccc1Cl
Activity [1]: 41%

CCNC(=O)Nc1ncccc1OCc1cccc(F)c1
fold change (FC) (N2a [3]): 1.14
Activity [4]: 102%
Activity [5]: 41%
IC50 (N2a [6]): > 10 µM
IC50 (N2a [7]): > 10 µM
Activity [1]: 14%
viability at 72 h, 10 µM [2]: 96.6%

O=C(Nc1ncccc1OCc1ccccc1Cl)NC1CCCCCC1
Activity [1]: 41%

O=C(Nc1ncccc1OCc1ccc(Cl)cc1)NC1CCCCCC1
fold change (FC) (N2a [3]): 1.15
Activity [4]: 105%
Activity [5]: 47%
IC50 (N2a [6]): > 10 µM
IC50 (N2a [7]): > 10 µM
Activity [1]: 19%
viability at 72 h, 10 µM [2]: 85.2%

CC(C)(C)NC(=O)Nc1ncccc1OCc1ccccc1
fold change (FC) (N2a [3]): 0.92
Activity [4]: 103%
Papp at 4 h, 50 µM [8]: 45.1 ×10⁻⁶ cm/s
inhibition [9]: 11%
Activity [5]: 72%
IC50 (N2a [6]): > 10 µM
IC50 (N2a [7]): > 10 µM
Activity [1]: 23%
viability at 24 h, 5 µM [10]: 92%
viability at 72 h, 10 µM [2]: 106%
inhibition [11]: 95%

CCNC(=O)Nc1ncccc1OCc1ccc(Cl)cc1
Activity [1]: 94%

NC(=O)CN1CCCC1=O
Activity [4]: 88%
inhibition [9]: 29%
Activity [5]: 127%
viability at 24 h, 5 µM [10]: 132%
inhibition [11]: 129%

CC(C)(C)CC(C)(C)NC(=O)Nc1ncccc1OCc1cccc(F)c1
fold change (FC) (N2a [3]): 1.02
Activity [4]: 30%
Activity [5]: -140%
IC50 (N2a [6]): > 10 µM
IC50 (N2a [7]): > 10 µM
Activity [1]: 31%
viability at 72 h, 10 µM [2]: 101%

O=C(NCCN1CCNCC1)Nc1ncccc1OCc1cccc(Cl)c1
Activity [1]: 48%

O=C(NCCN1CCNCC1)Nc1ncccc1OCc1ccccc1
fold change (FC) (N2a [3]): 0.97
Activity [4]: 78%
Papp at 4 h, 50 µM [8]: 20.6 ×10⁻⁶ cm/s
IC50 [12]: > 28.7 µM
inhibition [9]: 81%
Activity [5]: 87%
IC50 (N2a [6]): > 10 µM
IC50 (N2a [7]): > 10 µM
Activity [1]: 16%
viability at 24 h, 5 µM [10]: 133%
viability at 72 h, 10 µM [2]: 102%
inhibition [11]: 97%

CC(=O)[C@H]1CC[C@H]2[C@@H]3CCC4=CC(=O)CC[C@]4(C)[C@H]3CC[C@]12C [PROGESTERONE]
Papp at 4 h, 50 µM [8]: 48.8 ×10⁻⁶ cm/s

CC(C)(C)NC(=O)Nc1ncccc1OCc1ccc(Cl)cc1
fold change (FC) (N2a [3]): 0.91
Activity [4]: 104%
Activity [5]: 13%
IC50 (N2a [6]): > 10 µM
IC50 (N2a [7]): > 10 µM
Activity [1]: 35%
viability at 72 h, 10 µM [2]: 93.1%

Cn1c(=O)c2[nH]cnc2n(C)c1=O.O [THEOPHYLLINE]
Papp at 4 h, 50 µM [8]: 0.29 ×10⁻⁶ cm/s

O=C(NCCCl)Nc1ncccc1OCc1ccc(Cl)cc1
Activity [1]: 131%

O=C(Nc1ncccc1OCc1ccc(F)cc1)NC1CCCCCC1
fold change (FC) (N2a [3]): 0.91
Activity [4]: 99%
Activity [5]: 40%
IC50 (N2a [6]): > 10 µM
IC50 (N2a [7]): > 10 µM
Activity [1]: 28%
viability at 72 h, 10 µM [2]: 93.2%

O=C(NCCCl)Nc1ncccc1OCc1ccccc1
Activity [1]: 169%

CC(C)(C)NC(=O)Nc1ncccc1OCc1cccc(F)c1
fold change (FC) (N2a [3]): 0.94
Activity [4]: 129%
Activity [5]: 45%
IC50 (N2a [6]): > 10 µM
IC50 (N2a [7]): > 10 µM
Activity [1]: 44%
viability at 72 h, 10 µM [2]: 95.8%

O=C(NCCCl)Nc1ncccc1OCc1cccc(Cl)c1
Activity [1]: 73%

CC(C)(C)CC(C)(C)NC(=O)Nc1ncccc1OCc1ccccc1Cl
Activity [1]: 21%

CC1=CC(=O)c2ccccc2C1=O [MENADIONE]
fold change (FC) (N2a [3]): 6.94
IC50 (N2a [6]): 2.69 µM

O=C(Nc1ncccc1OCc1cccc(Cl)c1)NC1CCCCCC1
Activity [1]: 46%

O=C(Nc1ncccc1OCc1ccccc1)NC1CCCCCC1
Activity [1]: 130%

From ChEMBL document CHEMBL4004826, “Discovery of 1-(3-(benzyloxy)pyridin-2-yl)-3-(2-(piperazin-1-yl)ethyl)urea: A new modulator for amyloid beta-induced mitochondrial dysfunction” (Eur J Med Chem, 2017)
